In ChEMBL document CHEMBL1140468, “Design, synthesis and biological evaluation of substituted dioxodibenzothiazepines and dibenzocycloheptanes as farnesyltransferase inhibitors” (Bioorg Med Chem Lett, 2007):

How the values were obtained:
[1] = target: Protein farnesyltransferase (Homo sapiens, UniProt P49354+P49356); experiment: Inhibition of FTase by fluorescence spectrometry technique; type: protein-complex assay
MCF7 = experiment: Antiproliferative activity against MCF7 cells by colorimetric MTT assay; type: functional, cell-based; details: Homo sapiens
In short: (§1)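 Proliferation of the human tumour lines DU145, PC-3 and MCF-7 was read out by colorimetric MTT assay. Values come from at least three independent determinations, with standard deviation below 10%.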

PC-3 = experiment: Antiproliferative activity against PC3 cells by colorimetric MTT assay; type: functional, cell-based; details: Homo sapiens; in short: as §1
L1210 [2] = experiment: Antiproliferative activity against L1210 cells by cell numeration; details: Mus musculus
DU-145 [3] = experiment: Antiproliferative activity against DU145 cells by colorimetric MTT assay; type: functional, cell-based; details: Homo sapiens; in short: as §1
L1210 [4] = experiment: Antiproliferative activity against L1210 cells by cell numeration at 10 uM; details: Mus musculus
DU-145 [5] = experiment: Antiproliferative activity against DU145 cells by colorimetric MTT assay at 100 uM; type: functional; details: Homo sapiens

Row | SMILES | IC50 [1] [µM] | IC50 (MCF7) [µM] | IC50 (PC-3) [µM] | IC50 (L1210 [2]) [µM] | IC50 (DU-145 [3]) [µM] | inhibition at 10 µM (L1210 [4]) [%] | inhibition at 100 µM (DU-145 [5]) [%]
1 | N#Cc1ccc(Cn2cncc2CN2CCCN(C3c4ccccc4N(CCCN4CCOCC4)S(=O)(=O)c4ccccc43)CC2)cc1 (centres undefined) | 0.0173 | 33 | 27.3 | 4.57 | 47.4 | – | –
2 | N#Cc1ccc(Cn2cncc2CN[C@H](CC(=O)N[C@@H](Cc2ccccc2)C(N)=O)Cc2ccccc2)cc1 | 0.0285 | > 100 | > 100 | – | > 100 | 41 | –
3 | COC(=O)[C@H](Cc1ccccc1)N(C(=O)c1ccccc1)C1CCN(Cc2cncn2Cc2ccc(C#N)cc2)CC1 | 0.022 | – | – | 4.95 | – | – | –
4 | CCCN1c2ccccc2C(N2CCCN(Cc3cncn3Cc3ccc(C#N)cc3)CC2)c2ccccc2S1(=O)=O (centres undefined) | 0.0465 | – | 34.1 | 4 | – | – | 38
5 | CCCCN1c2ccccc2C(N2CCCN(Cc3cncn3Cc3ccc(C#N)cc3)CC2)c2ccccc2S1(=O)=O (centres undefined) | 0.043 | 66 | – | 3 | 100 | – | –

More lines, main results first:

Row | IC50 [1] [µM] | IC50 (MCF7) [µM] | IC50 (PC-3) [µM] | IC50 (L1210 [2]) [µM] | IC50 (DU-145 [3]) [µM] | SMILES | inhibition at 10 µM (L1210 [4]) [%] | inhibition at 100 µM (DU-145 [5]) [%]
6 | 0.31 | 45 | 11.4 | 4.85 | 9.55 | N#Cc1ccc(Cn2cncc2CN2CCN(C3c4ccccc4CCc4ccccc43)CC2)cc1 | – | –
7 | 0.0448 | 48 | 50 | 4.76 | 59.8 | CN1c2ccccc2C(N2CCCN(Cc3cncn3Cc3ccc(C#N)cc3)CC2)c2ccccc2S1(=O)=O (centres undefined) | – | –
8 | 0.285 | 41 | – | – | 51.3 | N#Cc1ccc(Cn2cncc2CN2CCCN(C3c4ccccc4CCc4ccccc43)CC2)cc1 | 34 | –
9 | 0.045 | 76 | 69.4 | 3.9 | 100 | CN1c2ccccc2C(N2CCN(Cc3cncn3Cc3ccc(C#N)cc3)CC2)c2ccccc2S1(=O)=O (centres undefined) | – | –
